Experiments:
[1] = target: T1, B2 bradykinin receptor (Cavia porcellus, UniProt O70526); assay: Antagonist potency on BK-induced contraction of guinea pig ileum longitudinal smooth muscle; assay type: functional, tissue-based; conditions: read-out: pA2 (converted)
T1 sequence (O70526 whole entry): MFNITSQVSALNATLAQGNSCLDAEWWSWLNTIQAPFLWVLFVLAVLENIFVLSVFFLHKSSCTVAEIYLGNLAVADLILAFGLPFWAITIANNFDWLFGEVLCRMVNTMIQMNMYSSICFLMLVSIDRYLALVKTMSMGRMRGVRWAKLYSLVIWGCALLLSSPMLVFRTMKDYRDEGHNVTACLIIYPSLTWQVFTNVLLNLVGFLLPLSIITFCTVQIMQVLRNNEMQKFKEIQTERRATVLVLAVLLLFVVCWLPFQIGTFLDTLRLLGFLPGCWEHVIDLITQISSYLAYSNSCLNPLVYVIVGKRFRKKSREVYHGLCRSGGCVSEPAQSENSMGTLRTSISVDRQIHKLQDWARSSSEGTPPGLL

[2] = target: T2, B2 bradykinin receptor (Homo sapiens, UniProt P30411); assay: Displacement of [3H]BK from human bradykinin B2 receptor transfected in CHO cells; assay type: cell-based
T2 sequence (P30411 whole entry): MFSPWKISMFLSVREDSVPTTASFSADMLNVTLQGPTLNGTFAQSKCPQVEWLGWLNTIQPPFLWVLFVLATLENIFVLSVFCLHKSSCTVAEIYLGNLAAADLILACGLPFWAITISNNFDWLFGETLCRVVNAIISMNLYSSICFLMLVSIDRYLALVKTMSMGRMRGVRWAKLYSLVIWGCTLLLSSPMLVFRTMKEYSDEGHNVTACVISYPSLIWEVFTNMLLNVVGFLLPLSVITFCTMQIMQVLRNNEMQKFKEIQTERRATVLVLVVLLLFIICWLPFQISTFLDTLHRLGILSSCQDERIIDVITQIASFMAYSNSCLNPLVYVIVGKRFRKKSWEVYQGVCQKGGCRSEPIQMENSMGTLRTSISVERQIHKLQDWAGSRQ
In short: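 pKi from inhibition of specific [3H]-BK binding to membrane preparations of CHO cells stably transfected with the human B2 receptor.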

[3] = target: T3, B2 bradykinin receptor (Cavia porcellus) (UniProt O70526); assay: Inhibition of BK-induced bronchoconstriction in Dunkin Hartley guinea pig at 300 nmol/kg, it; assay type: functional; set-up: scale not given: the % may be the effect or the level left
T3 sequence (whole entry): T1 sequence (O70526 whole entry)
In short: (§1)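 Compound was given intratracheally to anaesthetized guinea pigs. Five min later, BK (10 nmol/kg iv) challenge was given and repeated every 30 min for 210 min. Pulmonary insufflation pressure was monitored. Result is Σ%: residual BK response as % of basal, normalized to control at 5–210 min time points, expressed as % of theoretical maximum.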

[4] = target: T4, B1 bradykinin receptor (Homo sapiens, UniProt P46663); assay: Binding affinity to human bradykinin B1 receptor
T4 sequence (P46663 whole entry): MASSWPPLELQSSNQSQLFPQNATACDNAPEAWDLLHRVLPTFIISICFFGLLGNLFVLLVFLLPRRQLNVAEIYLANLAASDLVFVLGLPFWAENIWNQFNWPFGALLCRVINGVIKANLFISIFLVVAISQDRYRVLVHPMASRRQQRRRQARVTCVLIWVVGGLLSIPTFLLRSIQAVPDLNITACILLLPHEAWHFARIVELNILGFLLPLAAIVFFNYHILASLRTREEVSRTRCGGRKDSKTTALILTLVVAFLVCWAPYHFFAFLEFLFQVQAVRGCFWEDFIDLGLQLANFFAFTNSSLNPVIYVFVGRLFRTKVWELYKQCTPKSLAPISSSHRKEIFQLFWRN

[5] = target: T2, B2 bradykinin receptor; assay: Antagonist potency at human bradykinin B2 receptor assessed as effect on inositol monophosphate accumulation in CHOdhfr- cells; assay type: functional, cell-based; conditions: read-out: pA2 (converted)
In short: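 pA2 derived from antagonism of bradykinin-stimulated inositol monophosphate accumulation in CHOdhfr- cells stably transfected with the human B2 receptor.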

[6] = target: T3, B2 bradykinin receptor (Cavia porcellus); assay: Effect on BK-induced hypotension in Dunkin Hartley guinea pig at 300 nmol/kg, it; assay type: functional
In short: as §1, with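 “Blood” for “Pulmonary insufflation”, “each observation” for “5–210 min”, “(5–210 min),” for “points,”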

[7] = target: T3, B2 bradykinin receptor (Cavia porcellus); assay: Effect on BK-induced hypotension in Dunkin Hartley guinea pig at 100 nmol/kg, it; assay type: functional
In short: as §1, with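 “Blood” for “Pulmonary insufflation”, “each observation” for “5–210 min”, “(5–210 min),” for “points,”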

[8] = target: T3, B2 bradykinin receptor (Cavia porcellus); assay: Inhibition of BK-induced bronchoconstriction in Dunkin Hartley guinea pig at 100 nmol/kg, it; assay type: functional; set-up: scale not given: the % may be the effect or the level left; in short: as §1

| Compound | Kb [1] | Ki [2] | Activity [3] | Ki [4] | Kb [5] | Activity [6] | Activity [7] | Activity [8] |
| --- | --- | --- | --- | --- | --- | --- | --- | --- |
| Cc1cc(C)c2cccc(OCc3c(Cl)ccc(S(=O)(=O)NC(C)(C)C(=O)N4CCN(C(=O)[C@@H](N)CCCCNC(=N)N)CC4)c3Cl)c2n1 | 0.1 nM | 0.631 nM | 54% | > 10000 nM | 0.794 nM | 78% | – | – |
| Cc1cc(C)c2cccc(OCc3c(Cl)ccc(S(=O)(=O)NC(C)(C)C(=O)N4CCN(C(=O)[C@@H](N)CCCN(C)C)CC4)c3Cl)c2n1 | 0.1 nM | – | 39% | > 10000 nM | – | 79% | – | – |
| Cc1cc(C)c2cccc(OCc3c(Cl)ccc(S(=O)(=O)NC(C)(C)C(=O)N4CCN(C(=O)C[C@@H](N)CCCN(C)C)CC4)c3Cl)c2n1 | 0.1 nM | – | 20% | > 10000 nM | – | 63% | – | – |
| Cc1cc(C)c2cccc(OCc3c(Cl)ccc(S(=O)(=O)NC4(C(=O)N5CCN(C(=N)NCCCN(C)C)CC5)CCCC4)c3Cl)c2n1 | – | 0.631 nM | 24% | > 10000 nM | 0.501 nM | 69% | – | – |
| Cc1cc(C)c2cccc(OCc3c(Cl)ccc(S(=O)(=O)NC4(C(=O)N5CCN(C(=O)C[C@@H](N)CCC[N+](C)(C)C)CC5)CCCC4)c3Cl)c2n1 | – | 0.2 nM | – | > 10000 nM | 1.58 nM | – | 96% | 57% |
| Cc1cc(C)c2cccc(OCc3c(Cl)ccc(S(=O)(=O)NC4(C(=O)N5CCN(C(=O)[C@@H](N)CCCC[N+](C)(C)C)CC5)CCCC4)c3Cl)c2n1 | – | – | – | > 10000 nM | 1.26 nM | – | 94% | 35% |
| Cc1cc(C)c2cccc(OCc3c(Cl)ccc(S(=O)(=O)NC4(C(=O)N5CCN(C(=O)C[C@@H](N)CCCNC(=N)N)CC5)CCCC4)c3Cl)c2n1 | – | – | – | > 10000 nM | 0.794 nM | – | 100% | 78% |
| Cc1cc(C)c2cccc(OCc3c(Cl)ccc(S(=O)(=O)NC4(C(=O)N5CCN(C(=O)CCCCC[N+](C)(C)C)CC5)CCCC4)c3Cl)c2n1 | – | – | – | > 10000 nM | 5.01 nM | – | – | – |
| Cc1cc(C)c2cccc(OCc3c(Cl)ccc(S(=O)(=O)NC4(C(=O)N5CCN(C(=O)[C@H](CCCCNC(=N)N)[N+](C)(C)C)CC5)CCCC4)c3Cl)c2n1 | – | 0.1 nM | – | > 10000 nM | 0.631 nM | – | 90% | 61% |
| Cc1cc(C)c2cccc(OCc3c(Cl)ccc(S(=O)(=O)NC4(C(=O)N5CCN(C(=O)[C@@H](N)CCCCNC(=N)N)CC5)CCCC4)c3Cl)c2n1 | 0.1 nM | 1 nM | 36% | > 10000 nM | 0.251 nM | 75% | – | – |
| Cc1cc(C)c2cccc(OCc3c(Cl)ccc(S(=O)(=O)NC4(C(=O)N5CCN(C(=O)[C@@H](N)CCC[N+](C)(C)C)CC5)CCN(C)CC4)c3Cl)c2n1 | – | 0.0794 nM | – | > 10000 nM | 0.251 nM | – | 86% | 40% |
| Cc1cc(C)c2cccc(OCc3c(Cl)ccc(S(=O)(=O)NC4(C(=O)N5CCN(C(=O)C[C@H](CCCN)[N+](C)(C)C)CC5)CCCC4)c3Cl)c2n1 | – | 0.126 nM | – | > 10000 nM | 1.26 nM | – | 94% | 72% |
| Cc1cc(C)c2cccc(OCc3c(Cl)ccc(S(=O)(=O)NC4(C(=O)N5CCN(C(=O)[C@H](CCCN)[N+](C)(C)C)CC5)CCCC4)c3Cl)c2n1 | – | 0.251 nM | – | > 10000 nM | 0.501 nM | – | 82% | 43% |
| Cc1cc(C)c2cccc(OCc3c(Cl)ccc(S(=O)(=O)NC4(C(=O)N5CCN(C(=O)[C@H](CCCCN(C)C)N(C)C)CC5)CCCC4)c3Cl)c2n1 | – | 0.2 nM | – | > 10000 nM | 3.16 nM | – | – | – |
| Cc1cc(C)c2cccc(OCc3c(Cl)ccc(S(=O)(=O)NC4(C(=O)N5CCN(C(=O)[C@@H](N)CC[N+](C)(C)C)CC5)CCCC4)c3Cl)c2n1 | – | 0.316 nM | – | > 10000 nM | 2 nM | – | 87% | 45% |

Continued, values first:

| Kb [1] | Ki [2] | Activity [3] | Ki [4] | Kb [5] | Activity [6] | Activity [7] | Activity [8] | Compound |
| --- | --- | --- | --- | --- | --- | --- | --- | --- |
| – | 0.398 nM | 17% | > 10000 nM | 1.58 nM | 87% | – | – | Cc1cc(C)c2cccc(OCc3c(Cl)ccc(S(=O)(=O)NC4(C(=O)N5CCN(C(=N)NCCC[N+](C)(C)C)CC5)CCCC4)c3Cl)c2n1 |
| – | 0.2 nM | – | > 10000 nM | 6.31 nM | – | – | – | Cc1cc(C)c2cccc(OCc3c(Cl)ccc(S(=O)(=O)NC4(C(=O)N5CCN(C(=O)[C@H](CCCC[N+](C)(C)C)[N+](C)(C)C)CC5)CCCC4)c3Cl)c2n1 |
| – | 0.2 nM | – | > 10000 nM | 2.51 nM | – | – | – | Cc1cc(C)c2cccc(OCc3c(Cl)ccc(S(=O)(=O)NC4(C(=O)N5CCN(C(=O)[C@H](CCC[N+](C)(C)C)[N+](C)(C)C)CC5)CCCC4)c3Cl)c2n1 |
| – | 0.0501 nM | – | > 10000 nM | 0.501 nM | – | 100% | 24% | Cc1cc(C)c2cccc(OCc3c(Cl)ccc(S(=O)(=O)NC4(C(=O)N5CCN(C(=O)[C@@H](N)CCC[N+](C)(C)C)CC5)CCCC4)c3Cl)c2n1 |
| – | – | – | > 10000 nM | 1.58 nM | – | 84% | 39% | Cc1cc(C)c2cccc(OCc3c(Cl)ccc(S(=O)(=O)NC4(C(=O)N5CCN(C(=O)[C@H](CCCCN)[N+](C)(C)C)CC5)CCCC4)c3Cl)c2n1 |
| 0.2 nM | – | 37% | > 10000 nM | – | 69% | – | – | Cc1cc(C)c2cccc(OCc3c(Cl)ccc(S(=O)(=O)NC(C)(C)C(=O)N4CCN(C(=O)[C@@H](N)CCCCN(C)C)CC4)c3Cl)c2n1 |
| – | 0.631 nM | – | > 10000 nM | 0.501 nM | – | 100% | 46% | Cc1cc(C)c2cccc(OCc3c(Cl)ccc(S(=O)(=O)NC4(C(=O)N5CCN(C(=O)C[C@@H](N)CCCN)CC5)CCCC4)c3Cl)c2n1 |
| – | 0.316 nM | – | > 10000 nM | 2 nM | – | – | – | Cc1cc(C)c2cccc(OCc3c(Cl)ccc(S(=O)(=O)NC4(C(=O)N5CCN(C(=O)[C@@H](N)CCCCN)CC5)CCCC4)c3Cl)c2n1 |
| – | – | – | > 10000 nM | 2 nM | – | 83% | 65% | Cc1cc(C)c2cccc(OCc3c(Cl)ccc(S(=O)(=O)NC4(C(=O)N5CCN(C(=O)CCC[N+](C)(C)C)CC5)CCCC4)c3Cl)c2n1 |
| – | 0.0501 nM | – | > 10000 nM | 0.158 nM | – | 89% | 59% | Cc1cc(C)c2cccc(OCc3c(Cl)ccc(S(=O)(=O)NC4(C(=O)N5CCN(C(=O)[C@@H](N)CCC[N+](C)(C)C)CC5)CCSCC4)c3Cl)c2n1 |
| – | 0.158 nM | – | > 10000 nM | 1.26 nM | – | – | – | CC(=O)N1CCC(NS(=O)(=O)c2ccc(Cl)c(COc3cccc4c(C)cc(C)nc34)c2Cl)(C(=O)N2CCN(C(=O)[C@@H](N)CCC[N+](C)(C)C)CC2)CC1 |
| – | 0.501 nM | – | > 10000 nM | 1.58 nM | – | – | – | Cc1cc(C)c2cccc(OCc3c(Cl)ccc(S(=O)(=O)NC4(C(=O)N5CCN(C(=O)[C@@H](N)CCC[N+](C)(C)C)CC5)CCNCC4)c3Cl)c2n1 |
| – | 0.251 nM | – | > 10000 nM | 1.58 nM | – | – | – | Cc1cc(C)c2cccc(OCc3c(Cl)ccc(S(=O)(=O)NC4(C(=O)N5CCN(C(=O)CCCC[N+](C)(C)C)CC5)CCCC4)c3Cl)c2n1 |
| – | 0.398 nM | – | > 10000 nM | 5.01 nM | – | 91% | 54% | Cc1cc(C)c2cccc(OCc3c(Cl)ccc(S(=O)(=O)NC4(C(=O)N5CCN(C(=O)C[N+](C)(C)C)CC5)CCCC4)c3Cl)c2n1 |
| – | 1.26 nM | – | > 10000 nM | 2 nM | – | – | – | Cc1cc(C)c2cccc(OCc3c(Cl)ccc(S(=O)(=O)NC4(C(=O)N5CCN(C(=O)CCCCCNC(=N)N)CC5)CCCC4)c3Cl)c2n1 |

Source: ChEMBL document CHEMBL1141405, “Design and synthesis of novel sulfonamide-containing bradykinin hB2 receptor antagonists. 2. Synthesis and structure-activity relationships of alpha,alpha-cycloalkylglycine sulfonamides” (J Med Chem, 2007)
